Assay results from ChEMBL document CHEMBL1131605, “Synthesis and pharmacological activity of triazolo[1,5-a]triazine derivatives inhibiting eosinophilia” (1998).

System: Rattus norvegicus
Assay: Percent inhibition value on the Sephadex-induced lung eosinophilia model at an intraperitoneal (ip) dose of 30 mg/kg
Assay type: functional
Procedure, shortened: (§1)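 Male Wistar rats, five per group; Sephadex G-200 (0.5 mg/mL in sterile saline, swollen by boiling 5 h), 1 mL injected via tail vein on days 0, 3 and 5; drug or vehicle given ip 10 min before each Sephadex injection. Day 7: lavage with heparinized PBS (37 °C), repeated, pooled; cells counted microscopically. Inhibition (%) from group-mean eosinophil/total-cell ratio versus vehicle.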

SMILES | inhibition in vivo at 30 mg/kg
Cn1cnc2ccccc2c1=S | 22%
CCCCn1cnc2ncnn2c1=S | 23%
Cn1c(-c2ccccc2)nc2ncnn2c1=S | 29%
CCOc1ncnc2ncnn12 | 6%
Cn1cnc2ncnc-2c1S | 9%
CCCn1cnc2ncnn2c1=S | 49%
CSc1nc(N)nc2ncnn12 | -29%
CCOC(=O)C(=O)Nc1nc2ncn(C)c(=S)n2n1 | -2%
Cn1cnc2nc(-c3ccc(C#N)cc3)nn2c1=S | 79%
Cn1cnc2ncnn2c1=S | 69%
CNC(=S)n1nc(SC)nc1N | 54%
Cn1cnc2ncnn2c1=O | 17%
Cc1nc2ncnn2c(=S)n1C | 18%
CSc1nc(N)n2ncnc2n1 | -7%
c1nc2nc(NC3CCCCC3)nc(NC3CCCCC3)n2n1 | 1%
CNc1nc(NC)n2ncnc2n1 | 38%
Cn1cnc2nc(-c3ccc(Cl)cc3)nn2c1=S | 92%
Cn1cnc2nc(-c3ccccc3)nn2c1=S | -1%
Cn1cnc2nncc-2c1S | -13%

System: Rattus norvegicus
Assay: Percent inhibition value on the Sephadex-induced lung eosinophilia model at an intraperitoneal (ip) dose of 3 mg/kg
Assay type: functional
Procedure, shortened: as §1

SMILES | inhibition in vivo at 3 mg/kg
C/N=C(\S)n1nc(-c2ccco2)nc1N | 18%
Cn1cnc2nc(-c3ccc(Cl)cc3Cl)nn2c1=S | 90%
C/N=C(\S)n1nc(/C=C/c2ccc(Cl)cc2)nc1N | 25%
C/N=C(\S)n1nc(-c2ccc(-c3ccccc3)cc2)nc1N | 58%
C/N=C(\S)n1nc(-c2ccc(Cl)c3ccccc23)nc1N | 14%
Cn1cnc2nc(-c3ccc(F)cc3)nn2c1=S | 38%
Cn1cnc2nc(-c3ccc(Br)cc3)nn2c1=S | 84%
Cc1nc2nc(-c3ccc(Cl)cc3)nn2c(=S)n1C | 60%
C/N=C(\S)n1nc(-c2ccc(Cl)cn2)nc1N | -2%
C/N=C(\S)n1nc(-c2cccs2)nc1N | -7%
C/N=C(\S)n1nc(-c2ccc(Cl)cc2)nc1N | 88%
C/N=C(\S)n1nc(Oc2ccccc2)nc1N | -5%
Cn1cnc2nc(-c3ccc(Cl)c(Cl)c3)nn2c1=S | 89%
C/N=C(\S)n1nc(C#Cc2ccccc2)nc1N | 0%
C/N=C(\S)n1nc(Cc2ccccc2)nc1N | -24%
Cn1c(-c2ccccc2)nc2nc(-c3ccc(Cl)cc3)nn2c1=S | 5%
Cn1cnc2nc(-c3ccc(Cl)cc3)nn2c1=S | 90%
C/N=C(\S)n1nc(-c2ccc(Cl)nc2)nc1N | -9%
CNC(=S)n1nc(/N=C/c2ccccc2)nc1N | 37%
Cn1cnc2nc(-c3ccc(C(F)(F)F)cc3)nn2c1=S | 87%

System: Rattus norvegicus
Assay: Percent inhibition value on the Sephadex-induced lung eosinophilia model at an intraperitoneal (ip) dose of 0.1 mg/kg
Assay type: functional
Procedure, shortened: as §1

SMILES | inhibition in vivo at 0.1 mg/kg
C[C@@H]1C[C@H]2[C@@H]3CCC4=CC(=O)C=C[C@]4(C)[C@@]3(F)[C@@H](O)C[C@]2(C)[C@@]1(O)C(=O)CO [DEXAMETHASONE] | 95%
